Screens deposited in PubChem BioAssay by Sanford-Burnham Center for Chemical Genomics.
Most compounds without a hit are left out; they make up all but 2.5% or so of the library.
SENP1 inh = human SENP1 catalytic domain inhibitors, primary screen, biochemical, FRET, uHTS. AID 624204, 2012. actives 0.21% (n = 360,000). recombinant SENP1 catalytic domain, CyPet-SUMO1-YPet FRET cleavage. Sentrin-specific protease 1 (Homo sapiens), Q9P0U3. inhibition, % at 10 µM;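 active means inhibition at least 30% at 10 µM, raw YFP signal under a set limit, fluorescence ratio 0.5 to 1.5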;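 further: 0% = enzyme with DMSO and 100% = no enzyme wells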
Target sequence (Q9P0U3 419-644 limits assumed): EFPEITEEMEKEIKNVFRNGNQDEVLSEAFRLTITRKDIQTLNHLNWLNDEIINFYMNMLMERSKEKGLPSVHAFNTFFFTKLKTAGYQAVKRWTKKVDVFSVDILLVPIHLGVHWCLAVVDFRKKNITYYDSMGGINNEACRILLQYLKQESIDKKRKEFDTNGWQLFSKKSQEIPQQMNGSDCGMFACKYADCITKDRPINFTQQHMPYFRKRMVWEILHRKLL
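Test system: recombinant human SENP1 catalytic domain, His6-tagged / Medium: pH 8 Tris buffer with EDTA, NaCl, BME, BSA, NP40, catalase / Also added: SUMO1 FRET substrate flanked by Cypet and Ypet, 25 nM / Times: 50 min reaction at room temperature / Signal: FRET, CFP and YFP emission / Control set: no-enzyme low control and enzyme-plus-DMSO high control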
SENP8 block-1 = SENP8 protease inhibitors, primary screen, biochemical, luminescence; Sentrin-specific protease 8 (Homo sapiens), Q96LD8; purified SENP8, Z-RLRGG-aminoluciferin cleavage; inhibition, % at 10 µM; actives 1.2% (n = 330,000); AID 2540, 2010; in the data active means inhibition above about 50%
SENP8 block-2 = human SENP8 protease inhibitors, primary screen, biochemical, fluorescence, Nedd8 protein substrate, uHTS. Sentrin-specific protease 8 (Homo sapiens), Q96LD8. recombinant SENP8. inhibition, % at 20 µM. actives 0.64% (n = 360,000); in the data active means inhibition mostly above about 40%, no sharp cut-off; inactive means mostly below about 27%
SENP6 inh = SENP6 protease inhibitors, primary screen, biochemical, luminescence, uHTS; Sentrin-specific protease 6 (Homo sapiens), Q9GZR1; inhibition, % at 10 µM; Recombinant SENP6 catalytic domain, aminoluciferin luminescence; actives 1.8% (n = 330,000);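 active means inhibition above about 50% at the single tested dose, limit read from the data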;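 further: plate controls were DMSO wells with enzyme for no effect and DMSO wells lacking enzyme for full effect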
Target sequence (Q9GZR1 628-1112 limits assumed): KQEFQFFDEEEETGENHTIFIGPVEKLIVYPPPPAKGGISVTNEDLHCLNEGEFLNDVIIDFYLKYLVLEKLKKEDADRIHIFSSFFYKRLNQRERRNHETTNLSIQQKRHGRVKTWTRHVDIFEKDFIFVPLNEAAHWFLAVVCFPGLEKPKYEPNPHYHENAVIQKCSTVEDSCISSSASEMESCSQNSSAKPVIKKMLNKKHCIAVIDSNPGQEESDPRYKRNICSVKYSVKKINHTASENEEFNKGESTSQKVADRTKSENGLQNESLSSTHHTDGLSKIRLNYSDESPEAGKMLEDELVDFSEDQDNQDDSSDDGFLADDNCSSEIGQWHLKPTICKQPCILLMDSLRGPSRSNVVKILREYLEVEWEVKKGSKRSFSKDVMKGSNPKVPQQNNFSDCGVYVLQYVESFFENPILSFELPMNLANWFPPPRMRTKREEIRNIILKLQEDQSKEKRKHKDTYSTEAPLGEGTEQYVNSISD
SENP7 inh = SENP7 protease inhibitors, primary screen, biochemical, luminescence, uHTS. Sentrin-specific protease 7 (Homo sapiens), Q9BQF6. inhibition, % at 5 µM. AID 434973, 2010. recombinant SENP7, Z-RLRGG-aminoluciferin luminescence, 40 min. actives 1.5% (n = 330,000);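 active means inhibition above about 50% at the single test dose, limit read from the data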;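 further: plate controls were DMSO with enzyme for no effect and no enzyme buffer wells for full effect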
SENP8 conf = SENP8 protease inhibitors, retest, confirmation, biochemical, luminescence, single concentration. Recombinant SENP8, Z-RLRGG-aminoluciferin luminescence, 60 min. inhibition, % at 12.5 µM. shares compounds with SENP7 inh. AID 488912, 2010. actives 40% (n = 6,200);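 active means mean inhibition across replicates above about 50%, limit read from the data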
SENP6 confirm = SENP6 protease inhibitors, confirmation, biochemical, luminescence, single concentration. actives 58% (n = 6,200). shares compounds with SENP7 inh. inhibition, % at 12.5 µM. recombinant SENP6, Z-RLRGG-aminoluciferin luminescence
SENP7 confirm = SENP7 protease inhibitors, retest, confirmation, biochemical, luminescence, single concentration; AID 488917, 2010; actives 69% (n = 6,200); inhibition, % at 12.5 µM; recombinant SENP7, Z-RLRGG-aminoluciferin luminescence, 40 min; shares compounds with SENP7 inh
Casp3 select = caspase-3 protease inhibitors, confirmation, selectivity assay for SENP inhibitor project, biochemical, single concentration | purified caspase-3, Z-DEVD-aminoluciferin luminescence, 60 min | inhibition, % at 12.5 µM | actives 60% (n = 6,200) | AID 488918, 2010 | shares compounds with SENP7 inh;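 active means mean inhibition above about 50%, limit read from the data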;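 further: plate controls were enzyme with DMSO for no effect and wells without caspase-3 for full effect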
SENP luc ctr = luminescence interference (SENP counter-screen) | shares compounds with SENP7 inh | Pre-incubated SENP8/Z-RLRGG-aminoluciferin, luciferase luminescence interference | inhibition, % at 12.5 µM | actives 39% (n = 6,200) | AID 488919;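 active means mean inhibition above about 50% when retested at one dose, limit read from the data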;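 further: plate controls were DMSO wells with completed reaction for no effect and substrate without enzyme for full effect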
* = called active by the depositor; i = inactive; nt = no result given.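 How the source made its calls, unless noted: active means mean inhibition above about 50% in the one-dose retest (limit read from the data); inactive means the rest.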

SMILES | SENP1 inh | SENP8 block-1 | SENP8 block-2 | SENP6 inh | SENP7 inh | SENP8 conf | SENP6 confirm | SENP7 confirm | Casp3 select | SENP luc ctr
CC(=O)N1CCn2c3c(c4cc(C)ccc42)CCCC31 (centres undefined) | 18.3 | 3.1 | -56.5 | -13.9 | -1.4 | nt | nt | nt | nt | nt
Cc1cccc(C)c1OC(=O)CCN1C(=O)C2C3C=CC(C4CC34)C2C1=O (centres undefined) | -0.8 | -9.5 | 6.8 | -16.1 | -2.2 | nt | nt | nt | nt | nt
FC(F)(F)c1ccc(Cl)c(Nc2nnc(-c3ccncc3)s2)c1 | 1.8 | nt | -338.4 | nt | nt | nt | nt | nt | nt | nt
Oc1ccc(-c2csc(-c3cccnc3)n2)c(O)c1 | 0.4 | 35.3 | -73.8 | 66.1* | 55.2* | 44.4 | 41.9 | 82.0* | 54.4* | 58.0*
COc1cc2ccccc2cc1C(=O)OCc1nc2ccsc2c(=O)[nH]1 | -2.5 | -7.8 | i | -2.8 | 5.1 | nt | nt | nt | nt | nt
COc1ccccc1NC1=C(N2CCCCC2)C(=O)c2ccccc2C1=O | -79.8 | 72.8* | 88.2* | 73.7* | 46.9 | 43.2 | 91.3* | 71.5* | 97.0* | -3.6
CC(/C=C1\SC(=S)N(NS(=O)(=O)c2ccc(C)cc2)C1=O)=C\c1ccccc1 | 6.6 | 83.8* | 38.3 | -12.7 | 12.7 | -8.6 | 83.7* | 11.0 | 23.4 | 6.9
Cc1nc(NC(=O)c2csc3ccccc23)sc1C | 1.9 | 50.3* | -4.4 | 69.4* | 77.1* | 16.8 | 72.7* | 95.0* | 51.3* | 22.4
O=C(Nc1ccc2ccccc2c1)N1CCCN(CCOc2ccccc2)CC1 | 0.3 | -10.2 | -137.5 | -9.7 | 15.9 | nt | nt | nt | nt | nt
COc1ccc(CN(C)C(=O)COC(=O)c2c(-c3ccccc3Cl)noc2C)cc1 | 3.1 | -10.3 | 2.9 | -25.3 | 0.9 | nt | nt | nt | nt | nt
O=C1NC(=Nc2ccccc2)S/C1=C/c1cccs1 | -1.9 | 59.5* | 9.9 | 16.8 | 32.2 | 26.6 | 45.8 | 19.7 | 38.9 | 23.3
O=C(c1ccc(Cl)s1)N1CCc2ccccc21 | 1.7 | 80.7* | 16.3 | 88.8* | 89.2* | 54.3* | 67.6* | 81.2* | 79.8* | 54.3*
Cc1ccc(CN=C2Nc3ccccc3CS2)cc1 | 1.3 | 82.7* | 13.6 | 89.2* | 88.4* | 91.2* | 91.4* | 99.7* | 84.1* | 82.9*
CCn1nccc1C(=O)Nc1ccc(Cl)cn1 | 1.3 | 35.1 | 31.2 | 74.0* | 62.6* | 33.7 | 37.3 | 79.9* | 39.8 | 64.2*
COc1ccc(Cl)cc1Nc1nnc(-c2ccncc2)s1 | -5.4 | 50.8* | -291.9 | 75.6* | 95.0* | -14.0 | 8.9 | -4.0 | 1.3 | -6.3
CCOc1ccc(NC(=O)COC(=O)C23CC4CC(CC(C4)C2)C3)c([N+](=O)[O-])c1 | 4.2 | 1.4 | 23.3 | 11.8 | 3.5 | nt | nt | nt | nt | nt
CC1=NN(c2ccccc2)C(=O)C1C(=O)c1ccccc1 (centres undefined) | 2.4 | 3.7 | 18.9 | -1.7 | 6.7 | nt | nt | nt | nt | nt
O=C1/C(=C/c2ccc([N+](=O)[O-])cc2)CCc2ccccc21 | nt | 90.2* | nt | 94.8* | 98.3* | 1.2 | 80.6* | -9.0 | 39.5 | 36.7
CCOC(=O)C(N)CSC1CC(=O)N(CCc2ccccc2)C1=O (centres undefined) | 1.4 | -6.6 | 3.4 | -40.5 | -14.1 | nt | nt | nt | nt | nt
CCOC(=O)c1c(S(=O)(=O)NCC(=O)Nc2cccc(C)c2)c(C)n(C)c1C | -0.7 | -5.5 | 8.9 | 0.6 | 2.9 | nt | nt | nt | nt | nt
COc1cccc(-c2ccc3c(N)c(C(=O)NC4CC4)sc3n2)c1 | -31.5 | 46.3 | -459.6 | 59.7* | 49.9 | -15.6 | -14.2 | 18.6 | 10.0 | 24.5
C=CCNC(=O)N1CCC(n2nccc2NC(=O)CCCc2ccccc2)CC1 | 2.2 | -2.2 | 7.3 | 2.6 | -4.8 | nt | nt | nt | nt | nt
O=C(/C=C/Nc1ccccc1C(F)(F)F)c1ccco1 | -43.4 | 54.1* | -26.6 | 76.9* | 68.6* | 2.1 | 59.5* | 86.6* | 51.1* | 43.6
O=[N+]([O-])c1ccc(O)c(/C=N/Nc2ncnc3c2cnn3-c2ccccc2)c1 | -54.3 | 92.7* | 14.2 | 90.5* | 93.4* | 87.4* | 90.7* | 100.3* | 43.2 | 2.9
Clc1ccc(-c2ccc(C=Nc3ccc(N4CCOCC4)cc3)o2)cc1 | -67.6 | -0.6 | -103.3 | -4.5 | 2.7 | nt | nt | nt | nt | nt
SMILES | SENP1 inh | SENP8 block-1 | SENP8 block-2 | SENP6 inh | SENP7 inh | SENP8 conf | SENP6 confirm | SENP7 confirm | Casp3 select | SENP luc ctr
CC1(NC(=O)Nc2cc([N+](=O)[O-])ccc2O)CCS(=O)(=O)C1 (centres undefined) | 5.2 | 6.6 | 14.1 | -5.9 | -5.2 | nt | nt | nt | nt | nt
O=C(/C=C/c1ccncc1)c1ccc2c(c1)OCCO2 | 1.7 | -4.3 | 2.1 | -7.2 | 3.5 | nt | nt | nt | nt | nt
Cc1ccc(C(=O)N2NC(c3ccc(F)cc3)C3C(=O)N(c4ccc(C)cc4)C(=O)C32)cc1 (centres undefined) | 4.9 | 0.2 | 14.7 | -3.8 | -9.8 | nt | nt | nt | nt | nt
c1ccc(COc2ccc(CN3CCN(c4ccccn4)CC3)cc2)cc1 | 1.7 | 31.1 | 19.9 | 53.7* | 9.3 | 58.8* | 53.2* | 71.7* | 36.3 | 66.5*
CCCc1ccc(S(=O)(=O)N2CCN(C(=O)CN3C(=O)NC(C)(C4CC4)C3=O)CC2)cc1 (centres undefined) | 1.9 | nt | 15.3 | nt | nt | nt | nt | nt | nt | nt
O=C(NN1C(=O)C2C3c4ccccc4C(c4ccccc43)[C@@H]2C1=O)c1ccccc1 (some centres undefined) | -1.9 | -1.2 | 13.7 | -4.8 | 1.7 | nt | nt | nt | nt | nt
O=C1c2ccccc2C(=O)c2c(Nc3ccc(CCO)cc3)ccc(O)c21 | 3.0 | 7.6 | 24.2 | -2.1 | -1.3 | nt | nt | nt | nt | nt
COC(=O)/C=C1\S/C(=N\N=C\CC(=O)OC)NC1=O | 12.4 | 2.4 | 30.4 | 0.6 | 0.7 | nt | nt | nt | nt | nt
O=c1c2cc(Br)ccc2nc(-c2ccccc2)n1O | 2.1 | 48.5 | -2.9 | 62.5* | -2.7 | 64.8* | 60.9* | 84.5* | 60.8* | 72.2*
